Only some compounds are listed: those with a hit (about 6.8% of all), similar ones and a draw of the others.
Cdc25B block – human M-phase inducer phosphatase 2 inhibition | recombinant Cdc25B, OMFP fluorescence Ex485/Em525 | AID 368 | hit rate 0.1% among 65,000 | P30305 | inhibition, %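 (compounds tested at 10 µM final in the well)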; in the data active means inhibition above about 50%
Target sequence (P30305 whole entry, looked up): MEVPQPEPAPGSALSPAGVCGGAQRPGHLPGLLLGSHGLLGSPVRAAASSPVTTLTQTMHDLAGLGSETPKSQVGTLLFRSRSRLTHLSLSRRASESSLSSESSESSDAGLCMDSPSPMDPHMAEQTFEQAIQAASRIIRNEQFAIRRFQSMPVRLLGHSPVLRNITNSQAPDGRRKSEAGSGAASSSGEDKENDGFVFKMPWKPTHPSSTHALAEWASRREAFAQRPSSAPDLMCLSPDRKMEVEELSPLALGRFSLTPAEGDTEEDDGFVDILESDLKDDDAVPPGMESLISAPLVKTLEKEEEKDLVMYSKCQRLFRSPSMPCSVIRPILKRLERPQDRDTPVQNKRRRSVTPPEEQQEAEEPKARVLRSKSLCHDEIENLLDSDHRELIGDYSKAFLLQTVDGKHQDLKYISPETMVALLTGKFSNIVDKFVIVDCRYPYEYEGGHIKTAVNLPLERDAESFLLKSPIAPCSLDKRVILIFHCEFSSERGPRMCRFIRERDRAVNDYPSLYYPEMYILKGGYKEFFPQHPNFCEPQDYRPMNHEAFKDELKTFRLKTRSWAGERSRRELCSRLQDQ
Her2 expr inh – Her2 kinase expression inhibition; SKBR-3 HER2 protein level, AlphaScreen, 18-24 h; active compounds read low; HER2 level % of control, % at 10 µM; hit rate 0.69% among 65,000; AID 645;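 active means HER2 level under 5% of the carrier-only control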;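 further: 100% = DMSO carrier and 0% = 500 nM PU-H71 HSP90 inhibitor; lower value means stronger loss of Her2 protein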
M1 ag – M1 muscarinic receptor agonism | CHO-M1 cells, Fluo-4 calcium fluorescence, agonist mode; active compounds read high | B-score at 10 µM | hit rate 3% among 64,000;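 active means fluorescence rise, raw or as B-score row- and column-corrected plate score, outside the 99.7% band of its plate's samples, either direction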
HEK293 NFkB inh – inhibitors of the PMA/ionomycin-induced NF-kB reporter in HEK293 cells; HEK-293 NF-kB luciferase reporter, luminescence; inhibition, % at 3 µM; hit rate 0.21% among 62,000; AID 465;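 active means inhibition above the mean of all tested compounds plus 3 SD, cut at about 40% in these data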;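 further: 0% = stimulated DMSO wells and 100% = 10 µM reference inhibitor 5653914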
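System: NF-kB luciferase reporter HEK-293 cells | Replication: Single test | Control set: DMSO vs reference inhibitor | Evaluation: % inhibition | Schedule: 1 h pretreatment, 16 h stimulation, 37 °C | Probe or stimulus: PMA with ionomycin | Compound dosing: One dose, 3 µM | Detection: Luciferase luminescence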
DUSP1 inh – human dual specificity phosphatase 1 inhibition. P28562. recombinant MKP-1, OMFP hydrolysis fluorescence. inhibition, %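 (compounds tested at a single concentration somewhere between 10 and 100 µM)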. hit rate 0.15% among 65,000;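 active means inhibition above about 50%, limit read from the data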;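 further: 0% = DMSO max control wells and 100% = wells with enzyme stopped by NaOH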
M1 antagonist – antagonists of rat M1 muscarinic receptor. hit rate 3.4% among 64,000. P08482. B-score at 10 µM. CHO-M1 cells, Fluo-4 calcium, ACh EC80 antagonist mode; active compounds read low. AID 628;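 active means calcium fluorescence response, raw or row-and-column corrected B-score, differing from the plate sample mean either way at a set confidence level, mostly lower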
M1 antag conf – M1 muscarinic receptor (rat) antagonism, confirmed; shares compounds with M1 antagonist; CHO-M1 cells, Fluo-4 calcium, ACh EC80 antagonism; active compounds read low; calcium response (max-min fluorescence) at 10 µM; hit rate 43% among 1,700;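 active means calcium response below the same-plate mean of wells given acetylcholine alone at its 80%-effect dose, minus 3 SD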;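 further: raw fluorescence intensity difference in arbitrary instrument units and not normalized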
mGluR4 antag – mGluR4 (human) activity, M1 antagonist secondary assay. shares compounds with M1 antagonist. CHO-mGluR4 calcium flux, Fluo-4 fluorescence, glutamate EC80; active compounds read low. fluorescence response (max-min) at 10 µM. hit rate 0.9% among 1,700. AID 678;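 active means fluorescence response below the plate's average for near-maximal glutamate wells, less 3 SD of those wells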;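 further: raw unnormalized fluorescence span taken in the window right after glutamate addition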
The depositor's hits bear a star; · = not tested or not shown.

SMILES | Cdc25B block | Her2 expr inh | M1 ag | HEK293 NFkB inh | DUSP1 inh | M1 antagonist | M1 antag conf | mGluR4 antag
CCOC(=O)c1ccc(COC(=O)c2cc3ccccc3oc2=O)o1 | 25.7 | 81.0 | 0.0827 | 3.9 | 3.1 | -2.38* | 473* | 206
OC(CCN1CCCC1)(c1ccccc1)C1CCCCC1 (configuration not stated) | 14.9 | 83.2 | -0.405 | · | -9.9 | -16.2* | 17.5* | 268
C(=N\n1cnnc1)/c1ccc(-c2ccccc2)cc1 | -6.3 | 66.2 | 0.455 | 7.6 | 11.8 | -7.45* | 556 | 272
CCc1nnc(NC(=O)Cn2nc(-c3ccccc3OC)ccc2=O)s1 | -4.3 | 95.8 | -0.496 | -6.8 | -13.2 | 0.0835 | · | ·
O=C1CN(C(=O)CN2CCCC2)C(c2ccccc2)c2cc(Br)ccc2N1 (configuration not stated) | -5.3 | 122.0 | -0.252 | 11.2 | -12.0 | -2.8* | 473 | 305
O=C(Nc1nc2ccccc2[nH]1)c1ccc(F)cc1 | -4.7 | 85.3 | 0.0377 | 6.8 | 13.6 | -0.0192 | · | ·
Cc1c(NC2=NC3(CCCCC3)Cc3ccccc32)c(=O)n(-c2ccccc2)n1C | -6.4 | 96.5 | -0.0669 | 10.8 | 2.8 | -2.69* | 62* | 200
CCC(=O)Nc1c(C#N)c2nc3ccccc3nc2n1-c1ccccc1C | 4.7 | 60.3 | -0.194 | 12.9 | -2.4 | 0.00371 | · | ·
O=C(CSc1nnc(C2COc3ccccc3O2)o1)N1CCOCC1 (configuration not stated) | -14.4 | 76.6 | · | 11.2 | -14.2 | · | · | ·
O=C(CCS(=O)(=O)c1ccc(Br)cc1)N1CCN(c2ccccc2F)CC1 | 1.4 | 107.9 | 0.0217 | 18.6 | -2.6 | -0.0365 | · | ·
Cc1ccc(O)c(C(=O)c2cnc3c(c2)CN(CCC(C)C)C(=O)N3)c1 | 1.7 | 88.3 | -0.252 | 12.3 | 25.0 | -0.0245 | · | ·
CCOC(=O)c1ccc(NC(=O)CCC(CC)C(=O)O)cc1 (configuration not stated) | 10.8 | 97.9 | -0.99 | · | -8.7 | 0.252 | · | ·
CCSc1nc2c(c(=O)n(C)c(=O)n2C)n1Cc1ccc(Cl)cc1 | 4.5 | 100.9 | 0.44 | 23.7 | 10.3 | -3.66* | 410 | 225
O=C(c1ccco1)c1cn[nH]c1-c1ccc(Cl)cc1O | -2.7 | 55.5 | 0.9 | 16.5 | 9.6 | -0.598 | · | ·
CN(C)C(CNC(=O)C1CCCN(C(=O)c2ccc(Cl)cc2)C1)c1ccco1 (configuration not stated) | 0.3 | 110.3 | -0.0164 | 21.4 | -2.4 | -3.64* | 666 | 267
Cc1nc(N2CCN(C(=O)c3ccco3)CC2)c2c3c(sc2n1)CCC3 | -18.5 | 92.9 | 2.41 | 10.7 | 8.6 | -3.14* | 493 | 217
Cc1c(C(C)O)nnn1-c1nonc1N (configuration not stated) | -46.1 | 112.8 | -0.034 | 18.3 | -8.6 | 0.201 | · | ·
Cc1cccc(N2CCN(C(=O)n3ccnc3)CC2)c1C | -5.7 | 99.4 | -0.634 | 14.5 | 14.3 | -0.142 | · | ·
COc1ccc(C(=O)N2CCC(C(=O)Nc3ccccc3OC)CC2)cc1 | 14.1 | 84.4 | 0.19 | 28.1 | 11.9 | -4.99* | 644 | 249
CCN(CC)C(=O)c1cccc(-c2ccc(OC)cc2)c1 | 4.7 | 107.4 | -0.604 | 17.8 | 14.1 | -2.16* | 622 | 247
CC(C)Cn1c(CN2CCN(c3ccccc3F)CC2)nc2c1c(=O)[nH]c(=O)n2C | 3.8 | 99.3 | 0.31 | 6.0 | 8.6 | -0.109 | · | ·
Cc1cc(C(=O)CSc2nnnn2C)c(C)n1-c1ccc2c(c1)OCCO2 | 4.3 | 107.6 | -0.894 | 6.4 | 29.2 | -2.76* | 435* | 297
CC(C)Nc1nc2n(c(=O)n1)CCN2C(C)C | -13.5 | 88.3 | -0.849 | 4.7 | 3.2 | 0.812 | · | ·
CCCSc1nnc2nc3c(nn12)c1ccccc1n3C | -9.9 | 96.2 | 1.55 | 15.0 | 10.8 | -0.049 | · | ·
COc1ccc(-c2cnn(-c3ccccc3)c2N)cc1OC | 2.3 | 109.0 | 0.205 | 4.8 | 8.7 | -0.0459 | · | ·
SMILES | Cdc25B block | Her2 expr inh | M1 ag | HEK293 NFkB inh | DUSP1 inh | M1 antagonist | M1 antag conf | mGluR4 antag
CS(=O)(=O)N1CCCC(C(=O)NCCCN2CCOCC2)C1 (configuration not stated) | -16.3 | 108.5 | -2.28 | 4.7 | -13.0 | 0.848 | · | ·
C=CCOC(=O)Nc1c(C(=O)OC)[nH]c2ccc(Cl)cc12 | -1.8 | 84.4 | 0.548 | 8.9 | 17.3 | -0.324 | · | ·
Cc1ccc(S(=O)(=O)N2CCOCC2)cc1C(=O)Nc1nc(-c2cccnc2)cs1 | -16.5 | 95.5 | 0.213 | 20.6 | 11.1 | 0.882 | · | ·
O=C(C1CCCCC1)N(CCN1CCCC1)c1nc2ccccc2s1 | 11.7 | 109.0 | -0.55 | 9.2 | 2.2 | -2.34* | 718 | 207
Cc1nn(C)c(C)c1S(=O)(=O)N1CCCC(C(=O)N2CCN(c3ccccc3)CC2)C1 (configuration not stated) | 0.8 | 96.5 | -0.739 | -1.8 | 11.4 | -2.27* | 617 | 257
Cn1c(C(=O)N2CCCC(C(=O)NCCc3ccccc3)C2)cc2sccc21 (configuration not stated) | -14.3 | 72.3 | -1.12 | 18.7 | 10.8 | -6.11* | 328* | 248
O=C(CN1CCC(n2nnc3cc(F)ccc32)CC1)NC1CCCCC1 | 19.8 | 103.3 | -0.638 | 9.2 | 4.2 | -3.68* | 604 | 243
O=C(CCSc1nnnn1-c1ccccc1)N1CCOCC1 | 4.6 | 82.2 | -0.94 | -2.9 | 4.2 | 0.245 | · | ·
O=C(C(Cc1ccccc1)n1cccc1)N1CCN(Cc2ccccc2)CC1 (configuration not stated) | -11.5 | 84.4 | 0.244 | 4.5 | -0.2 | -16.4* | 18.2* | 196
Cc1cc(C)cc(N2C(=O)C3C4C=CC(C4)C3C2=O)c1 (configuration not stated) | 8.5 | 98.8 | -0.0133 | -1.9 | -10.1 | 0.182 | · | ·
O=C(NC1CCCCC1)C(c1ccccc1)N1CCCC1 (configuration not stated) | -18.9 | 106.5 | 0 | 12.9 | 11.2 | -13.2* | 121* | 251
Cn1c(C(=O)N2CCCC(C(=O)NCCCc3ccccc3)C2)cc2sccc21 (configuration not stated) | -9.4 | 76.8 | -0.42 | 21.7 | 16.6 | -2.32 | · | ·
O=C(Nc1ccccc1C(=O)NCc1ccco1)c1ccccc1 | -5.8 | 96.5 | 0.935 | 10.9 | -3.0 | -0.654 | · | ·
COc1ccc(OCC(=O)Nc2ccc(C)cc2)cc1 | -12.0 | 102.1 | -1 | 14.6 | 4.8 | -13.8* | 516 | 216
COc1ccc(C(=O)N2CCN(S(=O)(=O)N3CCOCC3)CC2)cc1OC | 1.0 | 72.6 | 0.0131 | 7.9 | -11.9 | 0.803 | · | ·
COc1ccc(-c2oc3ncn(CCN4CCOCC4)c(=N)c3c2-c2ccc(OC)cc2)cc1 | -1.7 | 74.9 | -0.171 | 17.3 | 9.7 | -11.1* | 261* | 264

Compound activity (PubChem)
